HSF1 activator: HSF-1 activators, primary screen, NIH3T3-HGL cells, MG132 stress, luminescence, single point; NIH3T3-HGL HSF-1 luciferase reporter, 8 h; 100% = twice DMSO control signal; activation, % at 9 µM; actives 1.7% (n = 300,000);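 active = mean replicate activation of at least 50% with a set share of replicates each reaching 50%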
SR-BI DiI inh: inhibitors of SR-BI mediated HDL lipid uptake, primary screen, ldlA[mSR-BI] cells, fluorescence, single point. Scavenger receptor class B member 1 (Mus musculus), Q61009. ldlA[mSR-BI] CHO cells, DiI-HDL uptake fluorescence, 3 h. inhibition, % at 12.5 µM. actives 0.96% (n = 320,000). AID 488896, 2010;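 active = mean replicate inhibition of at least 70% and a set share of replicates each scoring 70 or more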
Target sequence (Q61009 whole entry, looked up): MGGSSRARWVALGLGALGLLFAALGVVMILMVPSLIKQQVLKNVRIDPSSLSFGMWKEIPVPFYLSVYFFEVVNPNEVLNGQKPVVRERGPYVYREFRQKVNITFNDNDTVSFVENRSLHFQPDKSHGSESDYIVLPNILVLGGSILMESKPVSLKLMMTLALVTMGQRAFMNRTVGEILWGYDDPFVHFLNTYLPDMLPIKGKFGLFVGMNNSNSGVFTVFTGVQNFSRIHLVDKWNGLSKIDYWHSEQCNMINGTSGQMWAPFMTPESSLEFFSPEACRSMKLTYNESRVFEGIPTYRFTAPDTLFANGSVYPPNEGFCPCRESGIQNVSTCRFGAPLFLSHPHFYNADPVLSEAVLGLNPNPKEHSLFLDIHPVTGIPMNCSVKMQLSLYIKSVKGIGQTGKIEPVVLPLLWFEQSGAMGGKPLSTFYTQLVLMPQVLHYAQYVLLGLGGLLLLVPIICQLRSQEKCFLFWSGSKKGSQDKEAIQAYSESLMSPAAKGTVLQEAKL
Wnt act: Wnt/beta-catenin pathway activators, primary screen, cell-based, plate reader, single point. actives 1.2% (n = 300,000). AID 743398, 2014. Wnt/beta-catenin reporter cell assay, activator. activation, % at 9.35 µM; in the data active = activation above about 30%, passing the limit was not always enough
SR-BI DiI-HDL act: activators of SR-BI mediated DiI-HDL uptake, primary screen, ldlA[mSR-BI] CHO cells, DiI fluorescence; 3 h; 100 = double the neutral-control signal; activation, % at 12.5 µM; actives 0.096% (n = 320,000); AID 504775, 2011;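 active = mean replicate activation of at least 60% and every replicate at or above 60%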
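Material – SR-BI-overexpressing, LDLR-lacking CHO cells · Medium – BSA-supplemented, HEPES-buffered Ham's F12, pH 7.4 · Doses – single concentration · Times – compound with DiI-HDL co-incubation, 3 h at 37 °C · Measured by – bottom-read fluorescence, 550/595 nm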
MITF TRPM1 HTS: activators of MITF-driven TRPM1 promoter reporter, primary screen, cell-based, SK-MEL-5, luciferase, single point; SK-MEL-5 TRPM1-promoter luciferase, 24 h; % of positive control, neutral wells = 0; activation, % at 12.5 µM; actives 0.75% (n = 300,000); AID 588334, 2011;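 active = mean activation of at least 80% with every replicate also reaching 80%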
Numbers stand for hits; n = inactive; u = inconclusive; x = no result given; ! = not confirmed by another sample. Rows were chosen to be rich in hits. Some 3.6% of all compounds tested hit in one or more screens of this group.

SMILES	HSF1 activator	SR-BI DiI inh	Wnt act	SR-BI DiI-HDL act	MITF TRPM1 HTS
CCOC(=O)C1=CCN(S(=O)(=O)c2ccc(Cl)cc2)C1c1ccc(Cl)c(Cl)c1 (configuration not stated)	x	x	n	x	x
Cn1c(N)c(C(=O)COC(=O)COc2ccccc2Cl)c(=O)n(C)c1=O	x	n	n	n	n
CN(CC(=O)Nc1ccccc1Cl)C(=O)c1cc2c(s1)CCCCC2	x	n	n	n	n
O=C(NCCCCC(NC(=O)c1ccccc1)C(=O)O)OCc1ccccc1 (configuration not stated)	x	x	n	x	x
O=c1[nH]c(COc2ccc(Br)cc2Cl)nc2ccccc12	90	n	44	n	u
COc1ccc(CCNC(=O)c2ccc(CSc3ccc(Cl)cc3)o2)cc1OC	x	x	n	x	x
Cc1ccc(C(C(=O)NC(C)(C)C)N(Cc2cccs2)C(=O)c2csnn2)cc1 (configuration not stated)	n	n	x	n	n
Cc1nc2ccc(C(=O)NCCCn3ccnc3)cn2c1N(C)C(=O)CCc1ccccc1	x	x	n	x	x
Cc1ccccc1C(=O)Nc1cccc(C(=O)N/N=C/c2cc(Cl)cc([N+](=O)[O-])c2O)c1	n	102	n	n	n
CC(C)n1c(N2CCN(C(=O)NCc3ccccc3)CC2)nc2ccccc21	n	n	n	n	x
CN(C)C1=NCCN1CCCCc1ccccc1	x	n	n	n	n
CC1(C)CC(=O)C=C(c2ccc(COC(=O)c3ccc(-c4ccccc4)cc3)cc2)C1=O	x	x	n	x	x
COC(=O)[C@]12CCCCC=C1N(CCc1ccc(OC)c(OC)c1)C(=O)[C@H](CC(=O)NCc1ccccc1)C2	x	x	n	x	x
CC(C)Oc1ccc(C(=O)OCC(=O)c2ccc[nH]2)cc1	x	n	45.1	n	89.3
O=C(N/N=C/c1ccc(OCc2ccccc2)cc1)c1ccncc1	n	n	n	n	n
COc1ccc(NC(=S)N/N=C/c2ccc(F)cc2)cc1OC	55	n	n	n	n
Cc1ccc(S(=O)(=O)N2CCCCC2)cc1NC(=O)COC(=O)CN1C(=O)NC2(CC(C)CC(C)(C)C2)C1=O (configuration not stated)	x	n	n	n	n
CCOC(=O)C1=CCN(S(=O)(=O)c2ccc(Br)cc2)C1c1cccc(F)c1 (configuration not stated)	x	x	n	x	x
CCOC(=S)SCC(=O)Nc1nc(-c2ccc(Br)cc2)cs1	n	n	n	n	n
O=C(CSc1nc2ncccc2[nH]1)c1cccc([N+](=O)[O-])c1	66	n	n	n	n
CCOC(=O)C1=C(CN2CCN(c3ccc(F)cc3)CC2)NC(=O)NC1c1cccs1 (configuration not stated)	n	78.3	n	n	n
O=C(O)c1ccc(-c2nc(-c3ccc(Cl)cc3)cs2)cc1	n	n	n	n	118
N#C/C(=C\c1ccc(OCc2cccc(C(=O)O)c2)cc1)C(=O)NCc1ccco1	n	n	39	n	n
Fc1ccc(-c2cn3ccccc3n2)cc1	60.3	x	n	x	n
CCCC(c1nnnn1C(C)(C)CC)N(Cc1ccco1)Cc1cc2ccc(OC)cc2[nH]c1=O (configuration not stated)	57	n	x	n	n
SMILES	HSF1 activator	SR-BI DiI inh	Wnt act	SR-BI DiI-HDL act	MITF TRPM1 HTS
Cc1ccc(NC2CC(=O)N(c3cccc([N+](=O)[O-])c3)C2=O)cc1 (configuration not stated)	n	83	n	n	n
CCN(CC)C(=O)[C@H]1C[C@@H]2[C@H](C[C@@H](c3ccccc3)[C@H]1C)N(c1ccc(F)cc1)C(=O)N2CCCOc1ccccc1	x	x	n	x	x
CCCCn1nnnc1C(c1cc2ccccc2o1)N1CCN(c2cc(C)nc3ccccc23)CC1 (configuration not stated)	x	x	n	x	x
CCc1cc(C(=O)Nc2cc(S(=O)(=O)N3CCCCC3)ccc2N2CCN(C)CC2)sc1C	x	x	n	x	x
O=C(COC(=O)C1CC1)Nc1ccc2c(c1)OCO2	n	n	47	n	n
CCOC(=O)C1=CC[C@@H](c2ccccc2)N(S(=O)(=O)c2ccc(C)cc2)[C@H]1C#N	x	x	n	x	x
COc1ccc(S(=O)(=O)N2CCOCC2)cc1NC(=O)c1ccc(S(=O)(=O)N(C)c2ccccc2OC)cc1	x	n	n	n	n
Cc1cccc(N2CCN(C(=O)C3CCN(c4ncnc5c4nc4n5CCCCC4)CC3)CC2C)c1 (configuration not stated)	n	71	n	n	n
CC1=C(C(=O)N(C)C)CC(CC(=O)NCC2CCCCC2)C(=O)N1CCCN1CCCC1=O (configuration not stated)	x	x	n	x	x
CCCc1cc(=O)[nH]c(SCc2nc3ccccc3s2)n1	62	n	n	n	n
COc1cc(NC(=O)c2ccc(C)cc2)c(OC)cc1NC(=O)CN1CCOCC1	60	x	x	x	n
CC(CC(=O)Nc1ccc2c(c1)OCCO2)c1ccccc1 (configuration not stated)	n	n	56	n	x
Cc1ccc(C2=NS(=O)(=O)N(C)C(C(=O)Nc3cc(C)n(CC(=O)N4CCC(C)CC4)n3)=C2)cc1	n	86	n	n	n
COc1cccc(OC)c1OCCNCC1COc2ccccc2O1 (configuration not stated)	53	n	n	n	n
OC(c1cc(C(F)(F)F)nc2c(Cl)cc(Cl)cc12)C1CCCCN1 (configuration not stated)	n	n	n	66	n
COc1ccc(-c2csc(NC(=S)NC(=O)/C=C/c3ccc(C(C)C)cc3)n2)cc1OC	n	75.2	n	n	n
Clc1ccccc1-c1nc(-c2ccncc2)no1	n	n	49.0!	n	n
CCOC(=O)N1CCN(C(=O)c2ccc3oc(CCCc4ccccc4)nc3c2)CC1	61	n	34	n	n
Cc1cc2c(nc1C)CCCN2S(=O)(=O)c1ccc(C(F)(F)F)cc1	x	x	n	x	x
CC(C)N(C)c1ncnc2c1ncn2[C@H]1CN(Cc2cccs2)C[C@@H](CO)O1	x	x	n	x	x
COc1cc(-c2nc(-c3ccccc3)c(-c3ccc(F)cc3)[nH]2)cc2c1OCO2	n	84.7	x	n	n
C=CCOc1cccc(C(=O)/C=C2/C(=O)Nc3ccccc32)c1	236	n	n	n	n
O=C(CN1CCN(Cc2ccc(Cl)cc2)CC1)N/N=C/c1cccc(F)c1	n	x	43	x	x
C/C(Cc1ccccc1)=N\NC(=O)CNC(=O)c1ccc(Cl)cc1Cl	n	n	n	n	x
CCn1c(O)c(N=Nc2ccc3ccccc3n2)c2ccccc21	n	n	n	n	116.4
SMILES	HSF1 activator	SR-BI DiI inh	Wnt act	SR-BI DiI-HDL act	MITF TRPM1 HTS
COC(=O)c1cnc(SCC(=O)c2ccccc2)n1C	n	n	32	n	n
CCCNCC1COc2ccccc2O1 (configuration not stated)	n	x	x	x	x
CCOC(=O)Cn1c(=O)oc2cc(S(=O)(=O)N3CCN(c4ccccn4)CC3)ccc21	n	n	n	n	x
COc1ccc(C(=O)/C=C/c2ccc(C)cc2)c(OC(=O)c2ccc([N+](=O)[O-])cc2)c1	n	n	n	n	n
CCCCc1nnn2c1C1c3cc(Br)ccc3CCN1C(=O)C2 (configuration not stated)	x	x	n	x	x
Nc1ncnc(N)c1NC(=O)c1ccccc1	x	x	n	x	x
O=C(O)CCc1ccc(-c2ccccc2)n1Cc1ccco1	n	n	n	n	n
